# Assay results as given in the RNAGym collection of RNA variant scans (doi:10.1038/nmeth.2970).
# B1: NELF-E aptamer (parent)
# chain: CCCAACGACUGCCGAGCGAGAUUACGCUUGAGCGCCCCACUGAGGAUGCCCACGGGCGAUUGGGGCACGG
# Variants of: B1
# Experiment: HiTS-RAP
# Details: with NELF-E (Drosophila)
# Procedure, shortened: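 Aptamer DNA templates carrying a T7 promoter and ter site were sequenced on an Illumina GAIIx flowcell, then transcribed in situ by T7 RNA polymerase and halted by GST-Tus (30 minutes, 37°C). Clusters were imaged after 30-minute room-temperature equilibration with NELF-E-mOrange at 0.064 to 1000 nM in HEPES binding buffer, and only the first binding curve was used. Intensities were normalised to sequencing intensity and averaged per sequence. Kd came from weighted Hill fits, keeping fits with variance below 1,000,000.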
row,Variant,Kd [nM]
1,U29G G54U,6.72
2,U29G G54A,13.1
3,A24G G54A,11.9
4,A24G G54U,7.49
5,G26U C27G,4.95
6,A24G C66U,5.38
7,U29C A43U,43.4
8,C33U,4.92
9,C33G,5.4
10,C33A,4.67
11,C25G U29G,6.18
12,A31G G64A,10.8
13,A24G A31U,6.88
14,A24G A31G,6.54
15,A24G A43G,27.9
16,A24G A43U,55.4
17,U28G U41G,5.18
18,C25G U41G,6.42
19,G30C,6.15
20,G30A,4.41
21,G30U,5.41
22,C25U U29G,6.54
23,U23G C53G,7.15
24,U23G C53A,6.72

row,Variant,Kd [nM]
1,U23G C53U,4.17
2,A24G C51U,8.86
3,G30U A31G,6.4
4,U29G G30C,5.14
5,U29G G30A,5.05
6,U29G G30U,5.81
7,A24G U29A,4.42
8,A24G U29G,5.84
9,A24G U29C,4.85
10,A24G U28C,12.3
11,A24G U28G,8.97
12,A24G U28A,3.42
13,U29G A52U,15.5
14,U29G A52G,4.39
15,A24G G44A,18.5
16,G34A A67U,16.8
17,G32A,4.35
18,G32C,4.57
19,G32U,5.38
20,A24G A39U,29.5
21,A24G A39G,10.2
22,C27U,4.14
23,C27G,5.01
24,C27A,4.28

row,Variant,Kd [nM]
1,A24G U61C,76.4
2,A24G U61G,9.98
3,A24G U61A,34.7
4,G26A U41G,4.19
5,U23G U61G,6.91
6,U23G U61A,31
7,U23G U61C,67.8
8,G34A A52U,20.7
9,U29A C37U,7.5
10,U29G C51U,8.19
11,U29G C51A,8.11
12,U29G C51G,4.37
13,U29A U41G,6.07
14,U29A U41C,79.2
15,A24G G26A,5.08
16,A24G G26U,6.2
17,U28C U41C,98.6
18,U28C U41G,11.9
19,U29G G64U,6.21
20,U29G G64A,7.34
21,U29G G64C,5.11
22,G26A C57U,6.13
23,G26U,5.53
24,G26A,4.05

row,Variant,Kd [nM]
1,G26C,13.8
2,U29G C49U,22.4
3,U23G C66U,6
4,A24G C50U,9.69
5,U23G C57U,5.72
6,U29G U41G,5.31
7,U29G U41A,78.7
8,U29G U41C,67.5
9,G32A U41G,5.08
10,A24G G62A,26.1
11,U29G G32A,5.37
12,U29G C53U,3.72
13,U29G C53G,5.71
14,C33G U41G,7.38
15,U29G G34U,5.71
16,U29G G34A,7.56
17,U29G C36G,8.06
18,U29G C36U,9.64
19,U29A C53U,5.35
20,A24G C25U,6.02
21,U23G U29A,5.6
22,U23G U29G,5.13
23,U23G U29C,5.67
24,A31G A43G,11.3

row,Variant,Kd [nM]
1,A24G G34A,8.56
2,U29A A31G,5.67
3,U29A A31U,4.6
4,U28C A59G,113
5,A24G G56A,11.9
6,A24G G56U,8.45
7,A31G G54A,18.4
8,U23G G56U,5.61
9,U23G G56A,8.2
10,U23G G65A,4.87
11,U23G G65U,6.65
12,A24G C35U,9.45
13,A31G A39G,14.3
14,A24G G48A,14.2
15,A24G U60C,12.8
16,U23G G30U,7.41
17,U23G G30A,4.6
18,G26U U41G,6.71
19,A24G C33U,5.71
20,A24G C33G,8.38
21,U28A,4.43
22,U28C,8.26
23,U28G,6.24
24,A24G C38U,8.33

row,Variant,Kd [nM]
1,U23G G64C,6.24
2,U23G G64U,6.13
3,U23G G64A,6.56
4,U28G A39G,11.2
5,A24G U41G,5.63
6,A24G U41A,92.9
7,U29C C36U,6
8,U23G G34U,5.63
9,U23G G34A,7.56
10,U23G U60C,11.9
11,U23G U60G,4.68
12,U23G U60A,12.9
13,C27U U29G,4.7
14,U29G A46U,77.8
15,U29G A46G,22.4
16,A24G C27U,6.16
17,U29G C37A,14.8
18,U29G C37G,8.38
19,U29G C37U,12.4
20,U29G U47G,6.21
21,U29G U47A,11.1
22,U29C C66U,5.81
23,U29C U41G,5.09
24,A24U U41G,6.61

row,Variant,Kd [nM]
1,A31U U41G,7.78
2,A24G C36G,8.51
3,A24G C36U,6.95
4,U29G C40U,56.1
5,U29G C40G,5.85
6,A24G A52G,5.14
7,A24G A52U,14.2
8,U29G C33G,6.45
9,U29G C33U,6.03
10,U28C U61A,43.5
11,A24G A67G,6.13
12,A24G A67U,7.95
13,G34U,5.56
14,G34C,9.79
15,G34A,6.53
16,U23G C50U,12.6
17,U23G C50A,16.7
18,U23G C50G,5.73
19,U29A,4.54
20,U29C,4.9
21,U29G,4.93
22,U29G G44A,94.7
23,U29G G44U,8.78
